Results as given in ChEMBL document CHEMBL3228045, “1-(Dichloroacetyl)-1,2,3,4-tetrahydro-6-quinolinol esters. New potent antiamebic agents” (J Med Chem, 1979).

Columns and labels:
[1] = Antiamebic activity against Entamoeba criceti infected in hamster assessed as reduction of trophozoites in cecum administered intragastric gavage bid for three consecutive days by microscopy; type: functional; details: Caecum, po
How it was run: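 Vehicle: 10% gelatin suspension, given by intragastric gavage in two split portions daily (morning and afternoon) for 3 consecutive days, dosed as (mg/kg)/day. Colony infection rate was at least 90%. Five hamsters per group at three twofold dose levels. The day after the last dose, cecal-wall scrapings in saline were examined microscopically at 43×. An animal with no trophozoites counted as cleared.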

[2] = Antiamebic activity against trophozoite form of Entamoeba criceti infected in hamster assessed as reduction in spontaneous infection in cecum administered intragastric gavage as single dose by microscopy; type: functional; details: Caecum, po
How it was run: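 Hamsters with spontaneous Entamoeba criceti infection were given one oral dose of drug. ED50 is reported ± SE in mg/kg po.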

[3] = Antiamebic activity against Entamoeba criceti infected in hamster assessed as reduction of trophozoites in cecum administered intragastric gavage as four dose by microscopy; type: functional; details: Caecum, po
[4] = system: Hamster; assay: Toxicity in hamster assessed as mortality at 10 mg/kg, po by acute test; type: organism-based; parameters: dose 10 mg/kg, route oral; details: cricetinae, in vivo
[5] = system: Rattus norvegicus; assay: Toxicity in rat assessed as mortality at 10 mg/kg, po by acute test; type: organism-based; parameters: dose 10 mg/kg, route oral; details: in vivo

| Structure (SMILES) | ED50 [1] [mg/kg] | other results |
| --- | --- | --- |
| O=C(Oc1ccc2c(c1)CCCN2C(=O)C(Cl)Cl)c1ccccc1 | 0.2 | ED50 [2]: 1.6 mg/kg |
| O=C(C(Cl)Cl)N1CCCc2cc(O)ccc21 | 1.2 |  |
| O=C(Oc1ccc2c(c1)CCCN2C(=O)C(Cl)Cl)c1cccs1 | 0.16 | ED50 [2]: 4.8 mg/kg |
| CCCC(=O)Oc1ccc2c(c1)CCCN2C(=O)C(Cl)Cl | 0.75 |  |
| CCCCCC(=O)Oc1ccc2c(c1)CCCN2C(=O)C(Cl)Cl | 1.75 |  |
| CNC(=O)Oc1ccc2c(c1)CCCN2C(=O)C(Cl)Cl | 5.7 |  |
| O=C(C(Cl)Cl)N1CCCc2c1ccc(O)c2Cl | 0.5 |  |
| O=C(C(Cl)Cl)N1CCCc2c1ccc(O)c2Br | 0.56 |  |
| O=C(Oc1ccc2c(c1Cl)CCCN2C(=O)C(Cl)Cl)c1cccs1 | 0.22 |  |
| O=C(Oc1ccc2c(c1Cl)CCCN2C(=O)C(Cl)Cl)c1ccco1 | 0.21 |  |
| O=C(Oc1ccc2c(c1Br)CCCN2C(=O)C(Cl)Cl)c1cccs1 | 1.24 |  |
| O=C(Oc1ccc2c(c1Br)CCCN2C(=O)C(Cl)Cl)c1ccco1 | 0.39 |  |
| O=C(CCl)N1CCCc2cc(O)ccc21 | 2 |  |
| O=C(N1CCCc2cc(O)ccc21)C(Cl)(Cl)Cl | 3 |  |
| CN(C(=O)C(Cl)Cl)c1ccc(OC(=O)c2ccco2)cc1 [DILOXANIDE FUROATE] | > 3.2 |  |
| CCOCCN(Cc1ccc(Oc2ccc([N+](=O)[O-])cc2)cc1)C(=O)C(Cl)Cl [ETOFAMIDE] |  | ED50 [3]: 0.38 mg/kg |
| O=C(Oc1ccc2c(c1)CCCN2C(=O)C(Cl)Cl)c1ccco1 [QUINFAMIDE] | 0.2 | Activity [4]: Non-toxic; Activity [5]: Non-toxic; ED50 [2]: 0.75 mg/kg |
